Laboratory results from ChEMBL document CHEMBL4411315, “Discovery of Novel Dual Histone Deacetylase and Mammalian Target of Rapamycin Target Inhibitors as a Promising Strategy for Cancer Therapy” (J Med Chem, 2019).
Activity calls are given as the source filed them. No cut-off for these calls is given here.

Key:
[1] = tested on: MM1.S; assay: Induction of apoptosis in human MM1S cells assessed as necrotic cells at 320 nM after 48 hrs by Annexin V-FITC/propidium iodide staining-based flow cytometric analysis (reference value: 0.32%); assay type: functional
[2] = Toxicity against NOD/SCID mouse xenografted with human MM1S cells assessed as mouse survival at 10 mg/kg, iv administered every 2 days for 5 days; assay type: organism-based; conditions: in vivo
In short: (§1)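 Female NOD/SCID mice, 5-6 weeks old, received 10^7 MM1S cells in 100 μL serum-free RPMI 1640 s.c. into the right flank. At 100-200 mm3 tumours they were randomised, 6 mice per group. Tumours were measured by caliper every 2 days. At the end, tumours were excised and weighed. Survivors are reported per group.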

[3] = tested on: MM1.S; assay: Induction of apoptosis in human MM1S cells assessed as late apoptotic cells at 160 nM after 48 hrs by Annexin V-FITC/propidium iodide staining-based flow cytometric analysis (reference value: 0.42%); assay type: functional
[4] = molecular target: Histone deacetylase 2 (Homo sapiens, UniProt Q92769); assay: Inhibition of recombinant full length human HDAC2 expressed in baculovirus expression system using Ac-peptide-AMC as substrate preincubated for 15 mins followed by substrate addition and measured after 1 hr by fluorescence assay
Chain of Histone deacetylase 2 (Q92769 whole entry): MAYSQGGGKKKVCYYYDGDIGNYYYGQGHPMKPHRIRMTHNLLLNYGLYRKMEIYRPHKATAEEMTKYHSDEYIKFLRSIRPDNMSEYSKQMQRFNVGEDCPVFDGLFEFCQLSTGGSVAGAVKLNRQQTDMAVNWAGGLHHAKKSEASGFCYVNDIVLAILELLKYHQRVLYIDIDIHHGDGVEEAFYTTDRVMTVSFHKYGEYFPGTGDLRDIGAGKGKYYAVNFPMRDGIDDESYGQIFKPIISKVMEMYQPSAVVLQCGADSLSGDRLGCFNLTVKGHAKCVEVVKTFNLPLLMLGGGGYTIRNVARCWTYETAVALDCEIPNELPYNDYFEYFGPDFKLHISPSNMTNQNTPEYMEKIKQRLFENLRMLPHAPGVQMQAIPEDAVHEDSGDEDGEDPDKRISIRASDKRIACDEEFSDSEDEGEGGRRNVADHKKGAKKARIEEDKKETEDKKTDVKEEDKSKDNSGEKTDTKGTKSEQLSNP

[5] = tested on: MM1.S; assay: Induction of apoptosis in human MM1S cells assessed as viable cells at 20 nM after 48 hrs by Annexin V-FITC/propidium iodide staining-based flow cytometric analysis (reference value: 98.9%); assay type: functional; conditions: read-out: Activity
[6] = tested on: MV4-11; assay: Induction of apoptosis in human MV4-11 cells assessed as early apoptotic cells at 20 nM after 48 hrs by Annexin V-FITC/propidium iodide staining-based flow cytometric analysis (reference value: 10.7%); assay type: functional
[7] = tested on: MM1.S; assay: Induction of apoptosis in human MM1S cells assessed as viable cells at 10 nM after 48 hrs by Annexin V-FITC/propidium iodide staining-based flow cytometric analysis (reference value: 98.9%); assay type: functional; conditions: read-out: Activity
[8] = molecular target: PI3-kinase p110-alpha/p85-alpha (Homo sapiens) (UniProt P27986+P42336); assay: Inhibition of recombinant human full length N-terminal His-tagged/untagged p110alpha/p85alpha expressed in baculovirus expression system at 1000 nM using PIP2 as substrate after 1 hr by Kinase-Glo reagent-based assay relative to control
In short: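 PI3Kα (p110α/p85α) incubated with PIP2 substrate and ATP in kinase buffer for 1 h at room temperature. Kinase-Glo reagent was then added for 15 min before luminescence read-out. Inhibition rate at 100 or 1000 nM is the mean of at least two experiments.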

[9] = molecular target: Histone deacetylase 5 (Homo sapiens, UniProt Q9UQL6); assay: Inhibition of recombinant full length N-terminal GST-tagged human HDAC5 expressed in baculovirus expression system using Ac-peptide-AMC as substrate preincubated for 15 mins followed by substrate addition and measured after 1 hr by fluorescence assay
Chain of Histone deacetylase 5 (Q9UQL6 whole entry): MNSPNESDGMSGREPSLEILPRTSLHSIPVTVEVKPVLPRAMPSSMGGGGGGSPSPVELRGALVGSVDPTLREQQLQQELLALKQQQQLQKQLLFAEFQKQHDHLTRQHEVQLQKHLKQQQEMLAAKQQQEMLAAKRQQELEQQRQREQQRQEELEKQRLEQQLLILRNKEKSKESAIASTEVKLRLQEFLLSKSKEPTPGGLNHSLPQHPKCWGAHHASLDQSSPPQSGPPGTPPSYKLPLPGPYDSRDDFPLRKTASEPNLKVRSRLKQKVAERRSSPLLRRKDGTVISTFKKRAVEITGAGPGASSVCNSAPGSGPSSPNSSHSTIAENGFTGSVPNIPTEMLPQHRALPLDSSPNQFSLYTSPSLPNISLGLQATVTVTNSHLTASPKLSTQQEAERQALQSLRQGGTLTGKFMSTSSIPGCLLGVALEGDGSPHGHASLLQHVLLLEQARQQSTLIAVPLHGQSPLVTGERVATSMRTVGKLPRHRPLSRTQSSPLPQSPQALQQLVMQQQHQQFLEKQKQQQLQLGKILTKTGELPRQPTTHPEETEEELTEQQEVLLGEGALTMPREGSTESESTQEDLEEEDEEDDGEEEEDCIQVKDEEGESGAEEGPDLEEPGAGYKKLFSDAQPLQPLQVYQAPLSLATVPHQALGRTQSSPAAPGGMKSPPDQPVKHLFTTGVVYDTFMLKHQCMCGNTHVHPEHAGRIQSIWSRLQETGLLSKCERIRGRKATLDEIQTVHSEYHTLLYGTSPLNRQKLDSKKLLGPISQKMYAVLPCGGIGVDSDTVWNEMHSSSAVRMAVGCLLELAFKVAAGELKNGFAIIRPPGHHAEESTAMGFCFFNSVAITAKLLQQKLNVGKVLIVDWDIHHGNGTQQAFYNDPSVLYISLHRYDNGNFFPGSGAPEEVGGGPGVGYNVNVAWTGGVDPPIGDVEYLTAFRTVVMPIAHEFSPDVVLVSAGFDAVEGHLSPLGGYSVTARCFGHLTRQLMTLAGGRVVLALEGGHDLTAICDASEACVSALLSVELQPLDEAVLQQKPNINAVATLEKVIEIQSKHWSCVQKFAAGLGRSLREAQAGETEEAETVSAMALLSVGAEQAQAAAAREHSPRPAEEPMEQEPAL

[10] = tested on: HCT-116; assay: Antiproliferative activity against human HCT116 cells after 72 hrs by MTT assay; assay type: functional, cell-based; conditions: HCT-116, 72 h
[11] = tested on: MV4-11; assay: Cell cycle arrest in human MV4-11 cells assessed as accumulation at S phase at 2.5 nM after 24 hrs by propidium iodide/RNase staining-based FACS analysis (reference value: 36.42%); assay type: functional
[12] = tested on: MV4-11; assay: Induction of apoptosis in human MV4-11 cells assessed as late apoptotic cells at 160 nM after 48 hrs by Annexin V-FITC/propidium iodide staining-based flow cytometric analysis (reference value: 5.03%); assay type: functional
[13] = molecular target: T1, Serine/threonine-protein kinase mTOR (Homo sapiens, UniProt P42345); assay: Inhibition of mTOR in human MV4-11 cells assessed as decrease in ERK phosphorylation after 24 hrs by Western blot analysis; assay type: cell-based
In short: (§2)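 Treatment of MV4-11 cells lasted 24 h at 0.01, 0.1, 1 and 10 μM. Lysis in RIPA buffer and BCA quantitation, then 30 μg protein by SDS-PAGE, PVDF transfer, 5% milk block, primary antibody overnight at 4 °C, HRP secondary 1 h and ECL detection. p-p70S6K (T389), p-4EBP1 (S65), p-Akt (S473) and p-ERK were probed.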

[14] = tested on: MM1.S; assay: Induction of apoptosis in human MM1S cells assessed as early apoptotic cells at 320 nM after 48 hrs by Annexin V-FITC/propidium iodide staining-based flow cytometric analysis (reference value: 0.38%); assay type: functional
[15] = Toxicity against NOD/SCID mouse xenografted with human MM1S cells assessed as mouse survival at 20 mg/kg, iv administered every 2 days for 5 days; assay type: organism-based; conditions: in vivo; in short: as §1
[16] = tested on: MV4-11; assay: Induction of apoptosis in human MV4-11 cells assessed as necrotic cells at 10 nM after 48 hrs by Annexin V-FITC/propidium iodide staining-based flow cytometric analysis (reference value: 0.17%); assay type: functional
[17] = tested on: MV4-11; assay: Induction of apoptosis in human MV4-11 cells assessed as viable cells at 20 nM after 48 hrs by Annexin V-FITC/propidium iodide staining-based flow cytometric analysis (reference value: 84.1%); assay type: functional; conditions: MV4-11, 48 h, read-out: Activity
[18] = molecular target: FKBP12A/mTOR (Homo sapiens) (UniProt P62942+P42345); assay: Inhibition of human recombinant MTOR/FKBP12 expressed in mammalian expression system assessed as residual activity at 1 uM
Chain of FKBP12A/mTOR (Homo sapiens) (P62942 2-108 limits assumed, other chains not shown): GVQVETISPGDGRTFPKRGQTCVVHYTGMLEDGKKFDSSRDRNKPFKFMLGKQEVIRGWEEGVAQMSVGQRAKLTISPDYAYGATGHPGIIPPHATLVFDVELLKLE
In short: (§3)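 Radiometric kinase panel (99 kinases) run at 1 μM inhibitor in duplicate with [γ-33P]ATP, kinase-specific buffer and substrate at room temperature. The reaction was started with Mg/ATP and stopped with 0.5% phosphoric acid, then spotted on P30 filtermat, washed and scintillation counted. Results are expressed as % remaining activity versus DMSO control.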

[19] = tested on: MM1.S; assay: Induction of apoptosis in human MM1S cells assessed as necrotic cells at 10 nM after 48 hrs by Annexin V-FITC/propidium iodide staining-based flow cytometric analysis (reference value: 0.32%); assay type: functional
[20] = tested on: MV4-11; assay: Induction of apoptosis in human MV4-11 cells assessed as early apoptotic cells at 40 nM after 48 hrs by Annexin V-FITC/propidium iodide staining-based flow cytometric analysis (reference value: 10.7%); assay type: functional
[21] = tested on: MV4-11; assay: Induction of apoptosis in human MV4-11 cells assessed as late apoptotic cells at 40 nM after 48 hrs by Annexin V-FITC/propidium iodide staining-based flow cytometric analysis (reference value: 5.03%); assay type: functional
[22] = tested on: MV4-11; assay: Cell cycle arrest in human MV4-11 cells assessed as accumulation at S phase at 1.25 nM after 24 hrs by propidium iodide/RNase staining-based FACS analysis (reference value: 36.42%); assay type: functional
[23] = Toxicity against NOD/SCID mouse xenografted with human MM1S cells assessed as effect on body weight at 20 mg/kg, iv administered every 2 days for 5 days; assay type: organism-based; conditions: in vivo; in short: as §1
[24] = molecular target: T1, Serine/threonine-protein kinase mTOR; assay: Inhibition of mTOR in human MV4-11 cells assessed as decrease in Akt phosphorylation at S473 residues at 0.01 to 10 uM after 24 hrs by Western blot analysis; assay type: cell-based; in short: as §2
[25] = molecular target: T1, Serine/threonine-protein kinase mTOR; assay: Inhibition of human recombinant mTOR expressed in mammalian expression system assessed as residual activity at 1 uM; in short: as §3
[26] = tested on: MM1.S; assay: Induction of apoptosis in human MM1S cells assessed as viable cells at 40 nM after 48 hrs by Annexin V-FITC/propidium iodide staining-based flow cytometric analysis (reference value: 98.9%); assay type: functional; conditions: read-out: Activity

C[C@@H]1CN(C(=O)Nc2ccc(-c3nc(N4CCOCC4)c4cnn(CCCCCCC(=O)NO)c4n3)cc2)CCO1
Activity [1]: 2.2% | Activity [2]: Non-Toxic | Activity [3]: 63.3% | IC50 [4]: 0.61 nM | viability at 0.02 µM [5]: 92.6% | Activity [6]: 38.2% | viability at 0.01 µM [7]: 95.1% | inhibition [8]: 57.3% | IC50 [9]: > 1000 nM | IC50 [10]: 17.2 nM | Activity [11]: 33.77% | Activity [12]: 61.9% | inhibition [13]: Dose-dependent effect | Activity [14]: 32.2% | Activity [15]: Non-Toxic | Activity [16]: 0.14% | viability at 0.02 µM [17]: 20.6% | inhibition [18]: Active | Activity [19]: 0.31% | Activity [20]: 37.4% | Activity [21]: 57.6% | Activity [22]: 34.16% | Activity [23]: Non-Toxic | inhibition [24]: Active | inhibition [25]: Active | viability at 0.04 µM [26]: 70.1%
